Data set [1] has as its system Vesicular stomatitis virus. The data set is described as follows: Antiviral activity against in Vesicular stomatitis virus in human E6SM cells assessed as reduction of virus-induced cytopathogenicity. Type of data set: functional. Put shortly: (§1)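 Confluent cell monolayers (E6SM, HEL, HeLa or Vero, per line) inoculated with 100 CCID50 virus; 1 h adsorption, residual virus removed, then incubated with compound at 400, 200, 100 … µg/ml. Cytopathicity scored once complete in untreated virus controls; MIC = concentration inhibiting virus-induced cytopathicity.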
(Cytopathic effects are the visible damage that an infection or toxin causes in cultured cells.)

The test system of the next data set is Punta Toro virus. The data set can be described thus: Antiviral activity against Punta Toro virus in african green monkey Vero cells assessed as reduction of virus-induced cytopathogenicity. The data set is classed as functional. Put shortly: as §1
Data set [2] relates to Respiratory syncytial virus. The data set can be described thus: Antiviral activity against respiratory syncytial virus in human HeLa cells assessed as inhibition of virus-induced cytopathogenicity. Type of data set: functional. The method, boiled down:
as §1

The next data set has as its system Sindbis virus. The data set is described as follows: Antiviral activity against Sindbis virus in african green monkey Vero cells assessed as reduction of virus-induced cytopathogenicity. Type of data set: functional. The method, boiled down: as §1
The test system of data set [3] is Coxsackievirus B4. The data set can be described thus: Antiviral activity against Coxsackie virus B4 in african green monkey Vero cells assessed as reduction of virus-induced cytopathogenicity. The data set is classed as functional. To be noted: Enterovirus B. The method, boiled down:
as §1

Data set [4] concerns Human alphaherpesvirus 1. The data set is described as follows: Antiviral activity against HSV1 KOS in human E6SM cells assessed as reduction of virus-induced cytopathogenicity. Type of data set: functional. To be noted: Human alphaherpesvirus 1, KOS. The method, boiled down: as §1
Data set [5] concerns Human alphaherpesvirus 3. The data set can be described thus: Antiviral activity against TK+ VZV OKA infected HEL cells assessed as reduction in virus plaque formation. The data set is classed as functional, organism-based. To be noted: Human alphaherpesvirus 3, OKA.
Data set [6] has as its system Human alphaherpesvirus 3. The data set is described as follows: Antiviral activity against TK- VZV 07/1 infected HEL cells assessed as reduction in virus plaque formation. Type of data set: functional, organism-based. To be noted: Human alphaherpesvirus 3, 07/1, HEL.
Data set [7] has as its system Human alphaherpesvirus 1. The data set is described as follows: Antiviral activity against HSV1 KOS in human HEL cells assessed as reduction of virus-induced cytopathogenicity. The data set is classed as functional. The note with it: Human alphaherpesvirus 1, KOS. The method, boiled down:
as §1

The test system of the next data set is Human respirovirus 3. The data set is described as follows: Antiviral activity against Parainfluenza 3 virus in african green monkey Vero cells assessed as reduction of virus-induced cytopathogenicity. Type of data set: functional. Put shortly:
as §1

The nature of data set [8]: Cytotoxicity against human HeLa cells. The data set is classed as cell-based. Put shortly:
(§2)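 Uninfected cell cultures exposed to test compounds alongside antiviral assays; minimum cytotoxic concentration (MCC) = concentration causing a microscopically detectable alteration of cell morphology.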

Data set [9] has as its system Human alphaherpesvirus 2. The data set is described as follows: Antiviral activity against HSV2 G in human E6SM cells assessed as reduction of virus-induced cytopathogenicity. The data set is classed as functional. To be noted: Human alphaherpesvirus 2, G. Put shortly: as §1
The test system of data set [10] is Mammalian orthoreovirus 1. The data set can be described thus: Antiviral activity against Reo virus 1 in african green monkey Vero cells assessed as reduction of virus-induced cytopathogenicity. Type of data set: functional. Put shortly:
as §1

Data set [11] has as its system Human alphaherpesvirus 2. The data set can be described thus: Antiviral activity against HSV2 G in human HEL cells assessed as reduction of virus-induced cytopathogenicity. The data set is classed as functional. The note with it: Human alphaherpesvirus 2, G. The method, boiled down: as §1
The subject of data set [12] is Coxsackievirus B4. The data set is described as follows: Antiviral activity against Coxsackie virus B4 in human HeLa cells assessed as inhibition of virus-induced cytopathogenicity. The data set is classed as functional. The note with it: Enterovirus B. Put shortly: as §1
Data set [13] deals with Human alphaherpesvirus 1. The data set is described as follows: Antiviral activity against thymidine kinase deficient and acyclovir resistant HSV1 KOS in human HEL cells assessed as reduction of virus-induced cytopathogenicity. The note with it: Human alphaherpesvirus 1, KOS. The data set is classed as functional. The method, boiled down:
as §1

In data set [14] the test system is Vesicular stomatitis virus. The data set is described as follows: Antiviral activity against in Vesicular stomatitis virus in human HEL cells assessed as reduction of virus-induced cytopathogenicity. Type of data set: functional. The method, boiled down: as §1
Data set [15] is described as follows: Cytotoxicity against human E6SM cells. Type of data set: cell-based. To be noted: E6SM cells. Put shortly:
as §2

Data set [16] is described as follows: Cytotoxicity against human HEL cells assessed as alteration of cell morphology. The data set is classed as cell-based. The method, boiled down: as §2
In data set [17] the test system is Human alphaherpesvirus 1. The data set can be described thus: Antiviral activity against thymidine kinase deficient and acyclovir resistant HSV1 KOS in human E6SM cells assessed as reduction of virus-induced cytopathogenicity. Type of data set: functional. The note with it: Human alphaherpesvirus 1, KOS. Put shortly: as §1
Data set [18] deals with Vesicular stomatitis virus. The data set is described as follows: Antiviral activity against vesicular stomatitis virus in human HeLa cells assessed as inhibition of virus-induced cytopathogenicity. Type of data set: functional. The method, boiled down:
as §1

The next data set deals with Vero. The data set is described as follows: Cytotoxicity against african green monkey Vero cells. The data set is classed as cell-based. The note with it: chlorocebus sabaeus. The method, boiled down: as §2
The subject of data set [19] is Human betaherpesvirus 5. The data set can be described thus: Antiviral activity against human cytomegalovirus AD169 infected HEL cells assessed as reduction in virus plaque formation. Type of data set: functional, organism-based. To be noted: Human betaherpesvirus 5, AD169, HEL.
The nature of data set [20]: Cytotoxicity against human HEL cells assessed as reduction of cell growth. The data set is classed as cell-based. Put shortly:
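HEL cells; CC50 = compound concentration reducing cell growth by 50%.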

Data set [21] has as its system Human betaherpesvirus 5. The data set can be described thus: Antiviral activity against human cytomegalovirus Davis infected HEL cells assessed as reduction in virus plaque formation. The data set is classed as functional, organism-based. The note with it: Human betaherpesvirus 5, Davis.
A short description of data set [22]: Cytotoxicity against human MT4 cells by MTT assay. The data set is classed as cell-based. The method, boiled down: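 Mock-infected MT-4 cells (6 × 10⁵ cells/ml) with serial five-fold compound dilutions in triplicate; MTT reduction read at 540 and 690 nm after 5 days, median OD of three wells; CC50 = concentration reducing OD540 of mock-infected control by 50%.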

The subject of data set [23] is Human immunodeficiency virus 1. The data set can be described thus: Antiviral activity against HIV1 3B in human MT4 cells assessed as protection against virus-induced cytopathogenicity by MTT assay. The data set is classed as functional, organism-based. Set-up: Activity: concentration or dose not given beside the values. Put shortly:
(§3)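 MT-4 cells at 6 × 10⁵ cells/ml infected with HIV-1 IIIB or HIV-2 ROD at 100–300 CCID50; compounds in serial five-fold dilutions, triplicate mock- and virus-infected wells. MTT viability read at 540 and 690 nm after 5 days, median OD of three wells; EC50 = 50% protection from viral cytopathic effect.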

The subject of data set [24] is Human immunodeficiency virus 2. The data set is described as follows: Antiviral activity against HIV2 ROD in human MT4 cells assessed as protection against virus-induced cytopathogenicity by MTT assay. Type of data set: functional, organism-based. Also on record: Activity: concentration or dose not given beside the values. The method, boiled down: as §3

The structures appear in SMILES notation. Converted amounts (≈) assume the structure as drawn.

As usually defined, the EC50 is the concentration at which the effect is half-maximal. The CC50 is the concentration giving 50% cytotoxicity. Usually IC50 stands for the point on the concentration scale where inhibition reaches its midpoint.

Regarding `O=c1[nH]c(=O)n([C@H]2C[C@H](O)[C@@H](CO)O2)cc1/C=C/Br` [BRIVUDINE], the MIC in data set [1] was over 400 µg/mL; with Punta Toro virus, over 400 µg/mL; in data set [2], over 400 µg/mL; in the data set with Sindbis virus, over 400 µg/mL; with Coxsackievirus B4 [3], over 400 µg/mL; in the data set on Human alphaherpesvirus 1 [4] it was 0.0768 µg/mL (≈ 0.231 µM). Also, the MIC with Human alphaherpesvirus 1 [7] is 0.0768 µg/mL (≈ 0.231 µM); in the data set on Human respirovirus 3 it was over 400 µg/mL; in the data set with Human alphaherpesvirus 2 [9], 80 µg/mL (≈ 240 µM); in [10] it was over 400 µg/mL; with Human alphaherpesvirus 2 [11], 80 µg/mL (≈ 240 µM); with Coxsackievirus B4 [12], over 400 µg/mL. The MIC (in the data set with Human alphaherpesvirus 1 [13]; in data set [14]; with Human alphaherpesvirus 1 [17]; in data set [18]) was over 400 µg/mL in each case. For the same molecule, the results for the EC50 with Human alphaherpesvirus 3 [5] and in the data set on Human alphaherpesvirus 3 [6] were 0.02 µg/mL (≈ 0.06 µM) and 25 µg/mL (≈ 75 µM), respectively. Also, the MCC is at least 400 µg/mL in data set [8], over 400 µg/mL in data set [15] and over 400 µg/mL in data set [16]. Also, in the data set with Vero, the Activity is over 400 µg/mL.

Consider `Nc1nc2c(ncn2COC(CO)CO)c(=O)[nH]1` [GANCICLOVIR], for which the MIC is over 100 µg/mL in [1]; 0.032 µg/mL (≈ 0.125 µM) with Human alphaherpesvirus 1 [4]; 0.032 µg/mL (≈ 0.125 µM) in the data set with Human alphaherpesvirus 1 [7]; 0.032 µg/mL (≈ 0.125 µM) in the data set with Human alphaherpesvirus 2 [9]; 0.032 µg/mL (≈ 0.125 µM) in the data set with Human alphaherpesvirus 2 [11]; 2.4 µg/mL (≈ 9.4 µM) in the data set with Human alphaherpesvirus 1 [13]. Also, the MIC in [14] is over 100 µg/mL; with Human alphaherpesvirus 1 [17] it was 2.4 µg/mL (≈ 9.4 µM). Besides, the EC50 stood at 0.64 µg/mL (≈ 2.51 µM) with Human betaherpesvirus 5 [19] and 1.9 µg/mL (≈ 7.44 µM) in the data set with Human betaherpesvirus 5 [21]. The CC50 in data set [20] was 87 µg/mL (≈ 341 µM). In addition, the MCC in data set [15] and in [16] was over 100 µg/mL throughout.

`CCNC(=S)Nc1ccc(-c2n[nH]c(=S)n2-c2ccccc2)cc1`: the MIC was over 3.2 µg/mL in data set [1]; over 80 µg/mL in the data set with Punta Toro virus; over 80 µg/mL in data set [2]; over 80 µg/mL in the data set on Sindbis virus; over 80 µg/mL with Coxsackievirus B4 [3]; over 3.2 µg/mL with Human alphaherpesvirus 1 [4]. Also, the MIC with Human alphaherpesvirus 1 [7] is over 3.2 µg/mL; with Human respirovirus 3, over 80 µg/mL; in the data set on Human alphaherpesvirus 2 [9] it was over 3.2 µg/mL; in data set [10] it was over 80 µg/mL; with Human alphaherpesvirus 2 [11], over 3.2 µg/mL; with Coxsackievirus B4 [12] it was over 80 µg/mL. Besides, the MIC is over 3.2 µg/mL in the data set with Human alphaherpesvirus 1 [13], over 3.2 µg/mL in data set [14], over 3.2 µg/mL with Human alphaherpesvirus 1 [17] and over 80 µg/mL in data set [18]. The molecule also displayed a CC50 in [22] of 91.3 µg/mL (≈ 257 µM). Further, the Activity is reported as 5.5% in data set [23], 3% in data set [24] and “>= 80 ug ml-1” in the data set on Vero. Also, the IC50 in data set [23] (Human immunodeficiency virus 1, 3B, MT4) was over 91.3 µg/mL; in data set [24] (Human immunodeficiency virus 2, ROD, MT4), over 91.3 µg/mL. The MCC in data set [8] is at least 80 µg/mL; in [15] it was at least 3.2 µg/mL; in data set [16] it was at least 3.2 µg/mL.

Take `Nc1nc2c(ncn2COCCO)c(=O)[nH]1` [ACYCLOVIR]: the MIC is over 400 µg/mL in [1]; 0.384 µg/mL (≈ 1.71 µM) in the data set with Human alphaherpesvirus 1 [4]; 0.384 µg/mL (≈ 1.71 µM) in the data set on Human alphaherpesvirus 1 [7]; 0.384 µg/mL (≈ 1.71 µM) with Human alphaherpesvirus 2 [9]; 0.384 µg/mL (≈ 1.71 µM) in the data set on Human alphaherpesvirus 2 [11]; 48 µg/mL (≈ 213 µM) with Human alphaherpesvirus 1 [13]. The MIC is over 400 µg/mL in data set [14] and 48 µg/mL (≈ 213 µM) in the data set with Human alphaherpesvirus 1 [17]. The CC50 in data set [20] was 200 µg/mL (≈ 888 µM). The MCC in data set [15] and in data set [16] was over 400 µg/mL each time.

The record behind these values is ChEMBL document CHEMBL1149790, “Synthesis of some novel thiourea derivatives obtained from 5-[(4-aminophenoxy)methyl]-4-alkyl/aryl-2,4-dihydro-3H-1,2,4-triazole-3-thiones and evaluation as antiviral/anti-HIV and anti-tuberculosis agents” (Eur J Med Chem, 2008).
